In ChEMBL document CHEMBL1177774, “2-Aryl-4,5,6,7-tetrahydro-1,3-benzothiazol-7-ols as a class of antitumor agents selectively active in securin(-/-) cells” (Bioorg Med Chem Lett, 2010):
pIC50: −log10 of the molar value.

How the values were obtained:
Format in all cases: functional, cell-based
MDA-MB-361 = assay: Cytotoxicity against human MDA-MB-361 cells after 2 days by sulforhodamine B assay; conditions: MDA-MB-361, 48 h
Procedure, shortened: (§1)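 Cells kept in RPMI 1640 with 10% fetal bovine serum and 50 µg/ml gentamicin, 37 °C, humidified, 5% CO2. Plated in 96-well plates; compound dilutions added next day (final 2 nM to 200 µM), then 2 days culture before survival read-out. 10 concentrations, in triplicate (some in duplicate); repeat values agreed on average within 40%.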

MCF-10A = assay: Cytotoxicity against human MCF10A cells after 2 days by sulforhodamine B assay; conditions: 48 h; procedure, shortened: as §1
HCT-116 [1] = assay: Cytotoxicity against human HCT116 cells after 2 days by sulforhodamine B assay; conditions: HCT-116, 48 h; procedure, shortened: as §1
MCF7 = assay: Cytotoxicity against human MCF7 cells after 2 days by sulforhodamine B assay; conditions: MCF7, 48 h; procedure, shortened: as §1
HCT-116 [2] = assay: Cytotoxicity against human HCT116-D8 securin -/- cells after 2 days by sulforhodamine B assay; conditions: HCT-116, 48 h; procedure, shortened: as §1
[3] = Cytotoxicity against human HCT116-F3 securin -/- cells after 2 days by sulforhodamine B assay; conditions: 48 h; procedure, shortened: as §1

Row | Structure (SMILES) | pIC50 (MDA-MB-361) | pIC50 (MCF-10A) | pIC50 (HCT-116 [1]) | pIC50 (MCF7) | pIC50 (HCT-116 [2]) | pIC50 [3]
1 | OC1CNCc2nc(-c3ccc(N4CCCC4)cc3)sc21 (stereo unspecified) | 6.85 | 4.56 | 4.60 | 5.82 | 6.14 | 5.97
2 | CN(C)c1ccc(-c2nc3c(s2)C(O)CNC3)c(CO)c1 (stereo unspecified) | 7.66 | 4.15 | < 4.00 | 7.51 | 7.00 | 7.00
3 | CN(C)c1ccc(-c2nc3c(s2)C(O)CCC3)cc1 (stereo unspecified) | 6.08 | < 3.82 | < 3.82 | 5.93 | 5.82 | 5.52
4 | CN(C)c1ccc(-c2nc3c(s2)[C@H](O)CCC3)cc1 | 6.70 | < 4.00 | 3.94 | 5.84 | 6.07 | 5.84
5 | CN(C)c1ccc(-c2nc3c(s2)[C@@H](O)CCC3)cc1 |  | < 4.00 | < 4.00 | 5.48 | 4.70 | 4.34
6 | Cc1cc(N(C)C)ccc1-c1nc2c(s1)[C@H](O)CCC2 | 7.08 | < 4.00 | < 4.00 | 6.14 | 6.57 | 6.64
7 | OCc1cc(N2CCCC2)ccc1-c1nc2c(s1)C(O)CNC2 (stereo unspecified) | 7.70 | < 4.00 | < 4.00 | 7.89 | 7.15 | 7.22
8 | OC1CCCc2nc(-c3ccc(N4CCCC4)cc3)sc21 (stereo unspecified) | 6.70 | < 4.00 | < 4.00 | 5.06 | 5.82 | 5.55
9 | CN(C)c1ccc(-c2nc3c(s2)C(O)CCC3)c(CO)c1 (stereo unspecified) | 6.38 | < 4.00 | 4.11 | 6.44 | 7.22 | 7.22
10 | OCc1cc(N2CCCC2)ccc1-c1nc2c(s1)C(O)CCC2 (stereo unspecified) | 7.49 | 4.77 | 4.68 | 7.25 | 7.38 | 7.36
11 | CN(C)c1ccc(-c2nc3c(s2)C(O)CNC3)cc1 (stereo unspecified) | 6.77 | 4.15 | 3.92 | 5.80 | 5.88 | 5.79
12 | Cc1cc(N(C)C)ccc1-c1nc2c(s1)[C@@H](O)CCC2 | 6.80 | < 4.00 | 3.90 | 5.67 | 6.25 | 5.94
